From ChEMBL document CHEMBL3351840, “Lithocarpic Acids A-N, 3,4-seco-Cycloartane Derivatives from the Cupules of Lithocarpus polystachyus” (J Nat Prod, 2014) come the findings set out here.

In assay [1] the test system is Staphylococcus aureus. Kind of assay: Antibacterial activity against Staphylococcus aureus ATCC 25923 after 18 hrs by microdilution method. Format: functional. To be noted: ATCC 25923, 18 h. (In general: In broth dilution the organism is exposed to a series of concentrations in liquid medium.)
Assay [2] has as its system Staphylococcus epidermidis. Kind of assay: Antibacterial activity against Staphylococcus epidermidis ATCC 12228 after 18 hrs by microdilution method. Format: functional. To be noted: ATCC 12228, 18 h.
Assay [3] deals with Micrococcus luteus. Nature of the assay: Antibacterial activity against Micrococcus luteus ATCC 9341 after 18 hrs by microdilution method. Format: functional. To be noted: ATCC 9341, 18 h.
The subject of assay [4] is Bacillus subtilis. Kind of assay: Antibacterial activity against Bacillus subtilis ATCC 6633 after 18 hrs by microdilution method. Format: functional. To be noted: ATCC 6633, 18 h.
Assay [5] concerns the target T1, 11-beta-hydroxysteroid dehydrogenase 1 (Homo sapiens, UniProt P28845). Kind of assay: Inhibition of human 11beta-HSD1 expressed in HEK293 cells assessed as [3H]cortisol at 10 uM by scintillation proximity assay. Format: cell-based. The method in brief: (§1)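 Single-concentration screen at 10 μM by scintillation proximity assay, read as % inhibition. Microsomes were incubated with NADPH and [3H]-cortisone. The [3H]-cortisol formed was captured by a monoclonal antibody on protein A-coated SPA beads. Glycyrrhetinic acid served as positive control.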
For orientation: Scintillation proximity formats need no separation of bound from free tracer.
Target sequence in this assay (P28845 whole entry, looked up): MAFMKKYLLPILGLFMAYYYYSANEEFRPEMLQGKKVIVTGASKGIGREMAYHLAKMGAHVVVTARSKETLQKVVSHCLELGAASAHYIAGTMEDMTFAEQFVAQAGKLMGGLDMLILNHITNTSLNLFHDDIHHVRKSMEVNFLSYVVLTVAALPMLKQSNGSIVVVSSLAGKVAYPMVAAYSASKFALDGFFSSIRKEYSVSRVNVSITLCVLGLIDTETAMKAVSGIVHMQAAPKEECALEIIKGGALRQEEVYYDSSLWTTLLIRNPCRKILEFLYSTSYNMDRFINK

Assay [6] addresses 11-beta-hydroxysteroid dehydrogenase 1 (Mus musculus) (UniProt P50172). Kind of assay: Inhibition of mouse 11beta-HSD1 expressed in HEK293 cells assessed as [3H]cortisol at 10 uM by scintillation proximity assay. Format: cell-based. The method in brief:
as §1

Assay [7] concerns the target T1, 11-beta-hydroxysteroid dehydrogenase 1. Kind of assay: Inhibition of human 11beta-HSD1 expressed in HEK293 cells assessed as [3H]cortisol by scintillation proximity assay. Format: cell-based. The essentials: (§2)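 IC50 by scintillation proximity assay. Enzyme source was microsomes from HEK293 cells stably transfected with human or murine 11β-HSD1. Microsomes were incubated with NADPH and [3H]-cortisone. Product [3H]-cortisol was captured by a monoclonal antibody coupled to protein A-coated SPA beads. Glycyrrhetinic acid served as positive control.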
Target sequence in this assay (P28845 whole entry): as the sequence (P28845 whole entry, looked up) above

In assay [8] the target is 11-beta-hydroxysteroid dehydrogenase 1 (Mus musculus, UniProt P50172). Kind of assay: Inhibition of mouse 11beta-HSD1 expressed in HEK293 cells assessed as [3H]cortisol by scintillation proximity assay. Format: cell-based. The method in brief:
as §2

Converted amounts (≈) assume the structure as drawn.

Chain of 11-beta-hydroxysteroid dehydrogenase 1 (Mus musculus, UniProt P50172) (P50172 whole entry): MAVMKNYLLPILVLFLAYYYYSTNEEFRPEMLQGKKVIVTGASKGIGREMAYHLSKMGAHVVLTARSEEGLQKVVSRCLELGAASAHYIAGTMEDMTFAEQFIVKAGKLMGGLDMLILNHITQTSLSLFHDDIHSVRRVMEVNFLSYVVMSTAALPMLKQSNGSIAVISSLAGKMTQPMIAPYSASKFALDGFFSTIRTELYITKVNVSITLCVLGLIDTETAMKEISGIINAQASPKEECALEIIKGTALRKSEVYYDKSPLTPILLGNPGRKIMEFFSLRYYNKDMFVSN
Chain of 11-beta-hydroxysteroid dehydrogenase 1 (Mus musculus) (P50172 whole entry, looked up): as the sequence (P50172 whole entry) above

What is called MIC is the lowest concentration that inhibits growth of the organism. Lower therefore signals inhibition by little substance. As for `C=C(C)[C@@H]1CC[C@@H]2[C@]3(CC[C@]4(C)[C@@H]([C@H]5CC[C@@H](C(C)(C)O)OC5)CC[C@@]24C)C[C@]13CCC(=O)O`, the MIC in assay [1], in assay [2], in assay [3] and in assay [4] was more than 50 mg/L throughout.
Consider `C=C(C)[C@@H]1CC[C@@H]2[C@]3(CC[C@]4(C)[C@@H]([C@H](C)C/C=C/C(C)(C)O)CC[C@@]24C)C[C@]13CCC(=O)O`, for which the MIC in assay [1] was more than 50 mg/L; in assay [2], more than 50 mg/L; in assay [3] it was 6.3 mg/L (≈ 13.8 µM); in assay [4] it was 3.1 mg/L (≈ 6.79 µM).
The inhibition is the percentage by which the read-out fell short of the control. The IC50 is the concentration needed to halve the response being measured. For `C=C(C)[C@@H]1CC[C@@H]2[C@]3(CC[C@]4(C)[C@@H]([C@H]5CC[C@H](C(C)(C)O)OC5)CC[C@@]24C)C[C@]13CCC(=O)O`, the MIC is 25 mg/L (≈ 52.9 µM) in assay [1], 12.5 mg/L (≈ 26.4 µM) in assay [2], 3.1 mg/L (≈ 6.56 µM) in assay [3] and 6.3 mg/L (≈ 13.3 µM) in assay [4]. The inhibition in assay [5] and in assay [6] was more than 60% in each case. Moreover, the IC50 amounted to 1.9 µM in assay [7] and 0.24 µM in assay [8].
`CC1COc2c(N3CCN(C)CC3)c(F)cc3c(=O)c(C(=O)O)cn1c23` (stereo not given) [OFLOXACIN]: the minimum inhibitory concentration (MIC) in assay [1] was 0.2 mg/L (≈ 0.553 µM); in assay [2], 0.2 mg/L (≈ 0.553 µM); in assay [3], 1.6 mg/L (≈ 4.43 µM); in assay [4], 0.013 mg/L (≈ 0.036 µM).
`C=C(C)C(=O)CC[C@@H](COC(C)=O)[C@H]1CC[C@@]2(C)[C@@H]3CC[C@@H](C(=C)C)[C@@]4(CCC(=O)O)C[C@@]34CC[C@]12C`: the minimum inhibitory concentration (MIC) in assay [1] was more than 50 mg/L; in assay [2], more than 50 mg/L; in assay [3], more than 50 mg/L; in assay [4], 25 mg/L (≈ 48.8 µM).
For `C=C(C)[C@@H]1CC[C@@H]2[C@]3(CC[C@]4(C)[C@@H]([C@@H](CCC(=O)O)COC(C)=O)CC[C@@]24C)C[C@]13CCC(=O)O`, the inhibition in assay [5] and in assay [6] was more than 60% each time. In addition, the IC50 in assay [7] came out at 1.9 µM.
For the compound `C=C(C)[C@@H](O)CC[C@@H](COC(C)=O)[C@H]1CC[C@@]2(C)[C@@H]3CC[C@@H](C(=C)C)[C@@]4(CCC(=O)O)C[C@@]34CC[C@]12C`, the MIC was more than 50 mg/L in assay [1], 25 mg/L (≈ 48.6 µM) in assay [2], 12.5 mg/L (≈ 24.3 µM) in assay [3] and 12.5 mg/L (≈ 24.3 µM) in assay [4].
For the compound `C=C(C)[C@H](O)CC[C@@H](COC(C)=O)[C@H]1CC[C@@]2(C)[C@@H]3CC[C@@H](C(=C)C)[C@@]4(CCC(=O)O)C[C@@]34CC[C@]12C`, the MIC in assay [1] was more than 50 mg/L; in assay [2], 25 mg/L (≈ 48.6 µM); in assay [3], 12.5 mg/L (≈ 24.3 µM); in assay [4] it was 12.5 mg/L (≈ 24.3 µM).
With `C=C(C)[C@@H]1CC[C@@H]2[C@]3(CC[C@]4(C)[C@@H]([C@H](C)CC[C@H](O)C(C)(C)O)CC[C@@]24C)C[C@]13CCC(=O)O`, the minimal inhibitory concentration (MIC) in assay [1] was more than 50 mg/L; in assay [2], more than 50 mg/L; in assay [3] it was 50 mg/L (≈ 105 µM); in assay [4] it was 50 mg/L (≈ 105 µM).
In the case of `C=C(C)[C@@H]1CC[C@@H]2[C@]3(CC[C@]4(C)[C@@H]([C@@H](C/C=C/C(C)(C)O)COC(C)=O)CC[C@@]24C)C[C@]13CCC(=O)O`, the MIC in assay [1] came out at 25 mg/L (≈ 48.6 µM); in assay [2], 12.5 mg/L (≈ 24.3 µM); in assay [3], 6.3 mg/L (≈ 12.2 µM); in assay [4], 6.3 mg/L (≈ 12.2 µM). Moreover, the inhibition in assay [5] and in assay [6] was more than 60% in each case. The IC50 in assay [7] amounted to 2.3 µM; in assay [8], 0.74 µM.
As for `C=C(C)[C@H](O)CC[C@@H](CO)[C@H]1CC[C@@]2(C)[C@@H]3CC[C@@H](C(=C)C)[C@@]4(CCC(=O)O)C[C@@]34CC[C@]12C`, the MIC turned out to be 25 mg/L (≈ 52.9 µM) in assay [1], 25 mg/L (≈ 52.9 µM) in assay [2], 12.5 mg/L (≈ 26.4 µM) in assay [3] and 6.3 mg/L (≈ 13.3 µM) in assay [4]. Moreover, the inhibition in assay [5] and in assay [6] was more than 60% throughout. Further, the figures for the IC50 in assay [7] and in assay [8] were 1.4 µM and 0.99 µM, respectively.
